The source made the active and inactive calls. No cut-off for these calls is given here.
Assays:
[1] = tested on: SMMC-7721; assay: Antiproliferative activity against human SMMC7721 after 72 hrs by CellTiter Glo assay; assay type: functional, cell-based; conditions: SMMC-7721, 72 h
Summary of the method: (§1)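 Cell viability assay in hepatocellular carcinoma cell lines; IC50 values derived from concentration–response data and reported in nM.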

[2] = Antiproliferative activity against human MHCC97H after 72 hrs by CellTiter Glo assay; assay type: functional; summary of the method: as §1
[3] = Antiproliferative activity against human PLC/PRF/5 cells; assay type: functional, cell-based; summary of the method: as §1
[4] = tested on: Huh-7; assay: Antiproliferative activity against human HuH7 after 72 hrs by CellTiter Glo assay; assay type: functional, cell-based; conditions: Huh-7, 72 h; summary of the method: as §1
[5] = Cell cycle arrest in human PLC/PRF/5 cells assessed as accumulation at sub-G1 phase at 100 nM after 24 hrs by FACS analysis (reference value: 1.4%); assay type: functional, cell-based
[6] = Cell cycle arrest in human PLC/PRF/5 cells assessed as accumulation at G2 phase at 100 nM after 24 hrs by FACS analysis (reference value: 26.1%); assay type: functional, cell-based
[7] = Cell cycle arrest in human PLC/PRF/5 cells assessed as accumulation at G1 phase at 100 nM after 24 hrs by FACS analysis (reference value: 66.8%); assay type: functional, cell-based
[8] = tested on: HepG2; assay: Antiproliferative activity against human HepG2 after 72 hrs by CellTiter Glo assay; assay type: functional, cell-based; conditions: HepG2, 72 h; summary of the method: as §1
[9] = tested on: SNU-398; assay: Antiproliferative activity against human SNU398 after 72 hrs by CellTiter Glo assay; assay type: functional, cell-based; conditions: SNU-398, 72 h; summary of the method: as §1
[10] = tested on: SNU-475; assay: Antiproliferative activity against human SNU475 after 72 hrs by CellTiter Glo assay; assay type: functional, cell-based; conditions: SNU-475, 72 h; summary of the method: as §1
[11] = tested on: SNU-423; assay: Antiproliferative activity against human SNU423 after 72 hrs by CellTiter Glo assay; assay type: functional, cell-based; conditions: SNU-423, 72 h; summary of the method: as §1
[12] = tested on: SNU-398; assay: Cell cycle arrest in human SNU398 cells assessed as accumulation at G2 phase at 100 nM after 24 hrs by FACS analysis (reference value: 38.2%); assay type: functional
[13] = tested on: SNU-398; assay: Antiproliferative activity against human SNU398 cells; assay type: functional, cell-based; summary of the method: as §1
[14] = tested on: SNU-449; assay: Antiproliferative activity against human SNU449 after 72 hrs by CellTiter Glo assay; assay type: functional, cell-based; conditions: SNU-449, 72 h; summary of the method: as §1
[15] = Antiproliferative activity against human JHH4 after 72 hrs by CellTiter Glo assay; assay type: functional; summary of the method: as §1
[16] = Antiproliferative activity against human SNU182 after 72 hrs by CellTiter Glo assay; assay type: functional, cell-based; conditions: SNU-182, 72 h; summary of the method: as §1
[17] = tested on: Bel-7402; assay: Antiproliferative activity against human Bel7402 after 72 hrs by CellTiter Glo assay; assay type: functional, cell-based; conditions: Bel-7402, 72 h; summary of the method: as §1
[18] = Antiproliferative activity against human JHH7 after 72 hrs by CellTiter Glo assay; assay type: functional; summary of the method: as §1
[19] = Antiproliferative activity against human PLC/PRF/5 after 72 hrs by CellTiter Glo assay; assay type: functional; conditions: PLC-PRF-5, 72 h; summary of the method: as §1
[20] = Antiproliferative activity against human JHH2 after 72 hrs by CellTiter Glo assay; assay type: functional; summary of the method: as §1
[21] = tested on: SNU-398; assay: Cell cycle arrest in human SNU398 cells assessed as accumulation at G1 phase at 100 nM after 24 hrs by FACS analysis (reference value: 55.8%); assay type: functional
[22] = tested on: SNU-398; assay: Cell cycle arrest in human SNU398 cells assessed as accumulation at sub-G1 phase at 100 nM after 24 hrs by FACS analysis (reference value: 1.2%); assay type: functional
[23] = Antiproliferative activity against human Hep3B after 72 hrs by CellTiter Glo assay; assay type: functional, Hep 3B2; summary of the method: as §1
[24] = tested on: SNU-387; assay: Antiproliferative activity against human SNU387 after 72 hrs by CellTiter Glo assay; assay type: functional, cell-based; conditions: SNU-387, 72 h; summary of the method: as §1
[25] = organism: Bos taurus; assay: Inhibition of calf brain tubulin assembly at 10 uM by fluorometry in presence of pironetin
[26] = organism: Bos taurus; assay: Inhibition of calf brain tubulin assembly at 10 uM by fluorometry in presence of noscapine
[27] = organism: Bos taurus; assay: Inhibition of calf brain tubulin assembly at 10 uM by fluorometry in presence of podophyllotoxin
[28] = organism: Bos taurus; assay: Inhibition of calf brain tubulin assembly at 10 uM by fluorometry in presence of gossipol
[29] = organism: Bos taurus; assay: Inhibition of calf brain tubulin assembly at 10 uM by fluorometry in presence of vinblastine
[30] = organism: Bos taurus; assay: Binding affinity to calf brain tubulin assessed as binding constant by fluorometry; assay type: tissue-based
Summary of the method: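 Fluorescence titration in 10 mM sodium phosphate, 0.1 mM GTP, pH 7.0, 25 °C. Ligand at 5 μM was titrated with tubulin up to 100 μM. Bound and free ligand were quantified from the change in ligand fluorescence. Binding constant fitted assuming a single site, 1:1 stoichiometry and 0.87 sites per dimer. Average of five experiments.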

[31] = organism: Bos taurus; assay: Inhibition of calf brain tubulin assembly at 10 uM by fluorometry in presence of isohomohalichondrin
[32] = organism: Bos taurus; assay: Inhibition of calf brain tubulin assembly at 10 uM by fluorometry in presence of nocodazole
[33] = Cell cycle arrest in human PLC/PRF/5 cells assessed as accumulation at sub-G1 phase at 2 uM after 24 hrs by FACS analysis (reference value: 1.4%); assay type: functional, cell-based
[34] = tested on: SNU-398; assay: Cell cycle arrest in human SNU398 cells assessed as accumulation at G1 phase at 2 uM after 24 hrs by FACS analysis (reference value: 55.8%); assay type: functional
[35] = tested on: SNU-398; assay: Cell cycle arrest in human SNU398 cells assessed as accumulation at sub-G1 phase at 2 uM after 24 hrs by FACS analysis (reference value: 1.2%); assay type: functional
[36] = tested on: SNU-398; assay: Cell cycle arrest in human SNU398 cells assessed as accumulation at G2 phase at 2 uM after 24 hrs by FACS analysis (reference value: 38.2%); assay type: functional
[37] = organism: Bos taurus; assay: Binding affinity to calf brain tubulin assessed as increase in fluorescence at 10 uM by fluorometry relative to control
Summary of the method: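 Fluorescence emission spectra of 10 μM ligand with and without 10 μM tubulin in 10 mM sodium phosphate, 0.1 mM GTP, pH 7.0, 25 °C. Emission intensity (425 nm maximum) and anisotropy were compared between bound and unbound ligand.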

[38] = Cell cycle arrest in human PLC/PRF/5 cells assessed as accumulation at G1 phase at 2 uM after 24 hrs by FACS analysis (reference value: 66.8%); assay type: functional, cell-based
[39] = Cell cycle arrest in human PLC/PRF/5 cells assessed as accumulation at G2 phase at 2 uM after 24 hrs by FACS analysis (reference value: 26.1%); assay type: functional, cell-based

SMILES: C/C(=C\c1csc(C)n1)[C@@H]1C[C@@H]2O[C@]2(C)CCC[C@H](C)[C@H](O)[C@@H](C)C(=O)C(C)(C)[C@@H](O)CC(=O)O1 [PATUPILONE]
- IC50 [1]: 2.3 nM
- IC50 [2]: 6.7 nM
- IC50 [3]: 3.8 nM
- IC50 [4]: 4.5 nM
- Activity [5]: 5.1%
- Activity [6]: 56.3%
- Activity [7]: 5.4%
- IC50 [8]: 44.7 nM
- IC50 [9]: 2.9 nM
- IC50 [10]: 11.6 nM
- IC50 [11]: 10.3 nM
- Activity [12]: 70.1%
- IC50 [13]: 5 nM
- IC50 [14]: 19.9 nM
- IC50 [15]: 1.8 nM
- IC50 [16]: 22.3 nM
- IC50 [17]: 0.9 nM
- IC50 [18]: 14.8 nM
- IC50 [19]: 12.7 nM
- IC50 [20]: 61.3 nM
- Activity [21]: 13.7%
- Activity [22]: 11.8%
- IC50 [23]: > 100 nM
- IC50 [24]: 20 nM

SMILES: COC(=O)Nc1nc2cc(C(=O)c3cccs3)ccc2[nH]1
- inhibition [25]: Active
- inhibition [26]: Active
- inhibition [27]: Active
- inhibition [28]: Active
- inhibition [29]: Active
- Activity [30]: 4 ×10⁵ /M
- inhibition [31]: Active
- inhibition [32]: inactive

SMILES: COc1ccc2c(c1O)C(=O)O[C@@H]2[C@H]1c2c(cc3c(c2OC)OCO3)CCN1C
- IC50 [3]: > 2000 nM
- Activity [33]: 8.7%
- Activity [34]: 33.5%
- Activity [35]: 15.2%
- Activity [36]: 47.8%
- Activity [37]: inactive
- Activity [38]: 62.8%
- Activity [39]: 23.3%
- IC50 [13]: > 2000 nM
